Results taken from ChEMBL document CHEMBL1155356, “Design, synthesis, and structure-activity relationship of novel orally efficacious pyrazole/sulfonamide based dihydroquinoline gamma-secretase inhibitors” (Bioorg Med Chem Lett, 2009).
pIC50: −log10 of the molar value.

How the values were obtained:
Gamma-secretase = assay: Inhibition of Gamma-secretase in human IMR-32 cells after 2 hrs by ELISA assay; type: cell-based
In short: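 γ-Secretase came from IMR-32 cell membranes, and compound was first diluted in DMSO. Reaction at 37 °C was started with MBPC-125 Swedish substrate, run for 2 h, then stopped with SDS. Cleaved substrate was measured by Aβ40-specific ELISA. Values are means of three experiments.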

[1] = Oxidative metabolic stability in human liver microsomes at 1 uM after 30 mins in presence of 1 mM NADPH; type: ADME, Microsome; conditions: liver microsomes, read-out: Stability
In short: (§1)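 Oxidative stability: compound at 1 µM incubated 30 min at 37 °C in phosphate buffer with liver microsomes (0.5 mg/ml protein) plus 1 mM NADPH. Percent parent remaining reported. Human or mouse microsomes per line.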

[2] = Oxidative metabolic stability in mouse liver microsomes at 1 uM after 30 mins in presence of 1 mM NADPH; type: ADME, Microsome; conditions: liver microsomes, read-out: Stability; in short: as §1
Mus musculus [3] = assay: Reduction of cortical abeta40 level in FVB mouse at 3 mg/kg, po after 3 hrs; type: functional; set-up: scale not given: the % may be the effect or the level left
[4] = Apparent permeability from apical to basolateral side in MDCK2 cells at 5 uM after 120 mins; type: ADME, cell-based, Canis lupus familiaris, MDCK-II; conditions: dog, MDCK
In short: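 Compound at 5 µM in mHBSS pH 7.4 applied to MDCK II cell monolayers for 120 min at 37 °C. Apical and basolateral chambers sampled and analysed by LC/MS/MS.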

Mus musculus [5] = assay: Reduction of cortical abeta40 level in FVB mouse at 30 mg/kg, po after 3 hrs; type: functional; set-up: scale not given: the % may be the effect or the level left
[6] = Metabolic stability in mouse liver microsomes at 2 uM after 30 mins in presence of 1 mM UDPGA; type: ADME, Microsome; conditions: read-out: Stability
In short: (§2)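 Glucuronidation stability: 2 µM compound incubated 30 min at 37 °C in phosphate buffer with liver microsomes (0.5 mg protein), 1 mM UDPGA, 100 mM MgCl2 and 25 µg/mL alamethicin. Read-out is percent parent compound remaining. Human or mouse microsomes per line.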

[7] = Metabolic stability in human liver microsomes at 2 uM after 30 mins in presence of 1 mM UDPGA; type: ADME, Microsome; conditions: read-out: Stability; in short: as §2
[8] = Solubility in HBSS buffer at 20 mM at pH 7.4 after 1 hr; type: physicochemical
In short: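 20 mM DMSO stocks serially diluted in DMSO, then diluted 1:200 into HBSS pH 7.4. After 1 h incubation, plates read on a solubility scanner.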

pIC50 (Gamma-secretase): 9.21
remaining at 0.5 h, 1 µM [1]: 1%
remaining at 0.5 h, 1 µM [2]: 7%
Papp A→B at 2 h, 5 µM [4]: 19.8 ×10⁻⁶ cm/s
remaining at 0.5 h, 2 µM [6]: 91%
remaining at 0.5 h, 2 µM [7]: 77%
solubility at 1 h [8]: > 100 µM
SMILES: C[C@@H]1c2c[nH]nc2-c2cc(F)ccc2N1S(=O)(=O)c1ccc(Cl)cc1
Activity (Mus musculus [3]): 7%
Activity (Mus musculus [5]): 37%
